Assays:
MDA-MB-231 cells = assay: Cell viability, trypan blue exclusion; format: cell-based; details: drug 24 μM, 24-hour treatment
Outline: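 MDA-MB-231 cells grown to 80% confluence, harvested, seeded at 1.5 × 10^5 cells/mL and left overnight. Medium replaced with FBS-free medium containing test compound at 24 μM. FBS added after 1 h, then a further 24 h exposure. Cell density counted by trypan blue exclusion. Viability (%) = treated density / DMSO-only control density × 100.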

untagged Asf1 = untagged Asf1 (Homo sapiens, UniProt Q9Y294); assay: ALPHA binding studies with Asf1; details: two different versions of ALPHA; data not shown
Chain of untagged Asf1 (Q9Y294 1-155): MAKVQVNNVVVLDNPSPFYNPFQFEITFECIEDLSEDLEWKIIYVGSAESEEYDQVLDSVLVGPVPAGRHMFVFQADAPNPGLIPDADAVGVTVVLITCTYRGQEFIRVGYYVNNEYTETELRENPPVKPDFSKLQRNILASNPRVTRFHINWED

Asf1-H3/H4 = Asf1-H3/H4 (Homo sapiens, UniProt Q9Y294); assay: Asf1-H3/H4 binding inhibition
Chain of Asf1-H3/H4 (Q9Y294 1-155): as above

SMILES | Asf1-H3/H4 binding potency/activity, in words (Asf1-H3/H4) | also measured
COc1ccc(-c2cc([C@@H](O)[C@@H]3CCCCN3)c3ccccc3n2)cc1.Cl [Compound 1] | – | Cell viability (cytotoxicity), in words (MDA-MB-231 cells): potently inhibit cell viability; Binding to untagged Asf1, in words (untagged Asf1): not to bind
COc1cc(/C=N/NC(=O)c2ccc(NC(C)=O)cc2)cc(Br)c1O [Compound 18] | significant loss of potency | –
COc1cc(/C=N/NC(=O)C2CCNCC2)cc(Br)c1O [Compound 25] | ineffective | –
COc1cc(/C=N/NC(=O)C2CCOCC2)cc(Br)c1O [Compound 26] | ineffective | –
COc1cc(/C=N/NC(=O)c2ccc(NC(=O)c3ccccc3)c(COCCN(C)C)c2)cc(Br)c1O [Compound 33] | did not improve potency | –
O=C(N/N=C/c1cc(Br)ccc1O)c1ccncc1 [Compound 47] | significant boost in potency | Assay interference (metal scavenging) (Asf1-H3/H4; upon further analysis): false positive results
COc1cc(/C=N/N(C)C(=O)c2ccc(NC(=O)c3ccccc3)cc2)cc(Br)c1O [Compound 52] | tolerated | –
